Measured values published in ChEMBL document CHEMBL1124186, “Synthesis and evaluation of tylosin-related macrolides modified at the aldehyde function: a new series of orally effective antibiotics” (1988).
Converted amounts (≈) assume the structure as drawn.

Key:
Staphylococcus aureus [1] = experiment: In vitro antimicrobial activity against aerobic bacteria Staphylococcus aureus 513E; format: functional
Streptococcus [2] = experiment: In vitro antimicrobial activity against aerobic bacteria Streptococcus B 14; format: functional
Streptococcus [3] = experiment: In vitro antimicrobial activity against aerobic bacteria Streptococcus D 2041; format: functional
Mus musculus [4] = experiment: Peripheral plasma levels in mice after oral administration of 50 mg/kg dose for 2 hr; format: functional, organism-based; parameters: dose 50 mg/kg
How it was run: (§1)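 Mice were given the compound orally and sampled for peripheral plasma at each time point. Plasma was assayed microbiologically against Micrococcus luteus seeded in Antibiotic Medium 1. Inhibition zone sizes were read, and concentrations were calculated from each compound's own standard curve. Each value is the mean of five mice per time point.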

Clostridium septicum = experiment: In vitro antimicrobial activity against anaerobic bacteria clostridium septicum 1128; format: functional
[5] = test system: Bacteroides thetaiotaomicron; experiment: In vitro antimicrobial activity against anaerobic bacteria bacteroides thetaiotaomicron 1438; format: functional
Haemophilus influenzae [6] = experiment: In vitro antimicrobial activity against aerobic bacteria Haemophilus influenzae 76; format: functional
Bacteroides fragilis [7] = experiment: In vitro antimicrobial activity against anaerobic bacteria bacteroides fragilis 111; format: functional
Chlamydia trachomatis = experiment: In vitro antimicrobial activity against chlamydia trachomatis.; format: functional
[8] = In vitro antimicrobial activity against anaerobic bacteria peptostreptococcus intermedius 1264; format: functional
Streptococcus pneumoniae [9] = experiment: In vitro antimicrobial activity against aerobic bacteria Streptococcus pneumoniae B1-438; format: functional, streptococcus pneum
Anaerococcus prevotii = experiment: In vitro antimicrobial activity against anaerobic bacteria peptococcus prevoti 1281; format: functional
Streptococcus [10] = experiment: In vitro antimicrobial activity against aerobic bacteria Streptococcus D 9960; format: functional
Eikenella corrodens = experiment: In vitro antimicrobial activity against anaerobic bacteria bacteroides corrodens 1874; format: functional
Staphylococcus aureus [11] = experiment: In vitro antimicrobial activity against Staphylococcus aureus X1; format: functional
[12] = test system: Haemophilus parainfluenzae; experiment: In vitro antimicrobial activity against aerobic bacteria Haemophilus parainfluenzae 9796; format: functional
[13] = test system: Staphylococcus epidermidis; experiment: In vitro antimicrobial activity against Staphylococcus epidermidis EPI1; format: functional
Collinsella aerofaciens = experiment: In vitro antimicrobial activity against anaerobic bacteria aerofaciens 1235; format: functional
[14] = test system: Peptostreptococcus anaerobius; experiment: In vitro antimicrobial activity against anaerobic bacteria eubacterium peptostreptococcus anaerobius 1428,; format: functional
Mus musculus [15] = experiment: Peripheral plasma levels in mice after oral administration of 50 mg/kg dose for 1 hr; format: functional, organism-based; parameters: dose 50 mg/kg; how it was run: as §1
Mus musculus [16] = experiment: Peripheral plasma levels in mice after oral administration of 50 mg/kg dose for 4 hr; format: functional, organism-based; parameters: dose 50 mg/kg; how it was run: as §1
Haemophilus influenzae [17] = experiment: In vitro antimicrobial activity against aerobic bacteria Haemophilus influenzae MX366,; format: functional
Streptococcus pneumoniae [18] = experiment: In vivo effective dose against experimental infections in mice Streptococcus pneumoniae administered sc; format: functional
Mus musculus [19] = experiment: Peripheral plasma levels in mice after oral administration of 50 mg/kg dose for 0.5 hr; format: functional, organism-based; parameters: dose 50 mg/kg; how it was run: as §1
Streptococcus pneumoniae [20] = experiment: In vivo effective dose against experimental infections in mice Streptococcus pneumoniae park when administered orally; format: functional; details: po
Fusobacterium = experiment: In vitro antimicrobial activity against anaerobic bacteria fusobacterium symbiosum 1470; format: functional
Enterococcus faecium = experiment: In vitro antimicrobial activity against Streptococcus faecium X66; format: functional, streptococcus fae-cium
Mus musculus [21] = experiment: Peripheral plasma levels in mice after oral administration of 50 mg/kg dose for 0.25 hr; format: functional, organism-based; parameters: dose 50 mg/kg; how it was run: as §1
Streptococcus [22] = experiment: In vitro antimicrobial activity against aerobic bacteria Streptococcus B 5; format: functional
Mus musculus [23] = experiment: Peripheral plasma levels in mice after oral administration of 100 mg/kg dose for 0.5 hr; format: functional, organism-based; parameters: dose 100 mg/kg; how it was run: as §1
[24] = test system: Staphylococcus epidermidis; experiment: In vitro antimicrobial activity against aerobic bacteria Streptococcus epi 222; format: functional
Mus musculus [25] = experiment: Peripheral plasma levels in mice after oral administration of 100 mg/kg dose for 0.25 hr; format: functional, organism-based; parameters: dose 100 mg/kg; how it was run: as §1
Staphylococcus aureus [26] = experiment: In vitro antimicrobial activity against aerobic bacteria Staphylococcus aureus X400; format: functional
Staphylococcus aureus [27] = experiment: In vitro antimicrobial activity against aerobic bacteria Staphylococcus aureus V41; format: functional
Streptococcus [28] = experiment: In vitro antimicrobial activity against aerobic bacteria Streptococcus D 8043; format: functional
[29] = test system: Peptoniphilus asaccharolyticus; experiment: In vitro antimicrobial activity against anaerobic bacteria peptococcus asaccharolyticus 1302; format: functional
Bacteroides fragilis [30] = experiment: In vitro antimicrobial activity against anaerobic bacteria bacteroides fragilis 1877; format: functional
Mus musculus [31] = experiment: Peripheral plasma levels in mice after oral administration of 100 mg/kg dose for 2 hr; format: functional, organism-based; parameters: dose 100 mg/kg; how it was run: as §1
Haemophilus influenzae [32] = experiment: In vitro antimicrobial activity against aerobic bacteria Haemophilus influenzae 465; format: functional
[33] = test system: Prevotella melaninogenica; experiment: In vitro antimicrobial activity against anaerobic bacteria bacteroides melaninogenicus 2736; format: functional
Mus musculus [34] = experiment: Peripheral plasma levels in mice after oral administration of 100 mg/kg dose for 4 hr; format: functional, organism-based; parameters: dose 100 mg/kg; how it was run: as §1
Cutibacterium acnes = experiment: In vitro antimicrobial activity against anaerobic bacteria propionibacterium acnes 79; format: functional
Clostridium perfringens = experiment: In vitro antimicrobial activity against anaerobic bacteria clostridium perfringens 81,; format: functional
Staphylococcus aureus [35] = experiment: In vitro antimicrobial activity against aerobic bacteria Staphylococcus aureus V135; format: functional
Bacteroides fragilis [36] = experiment: In vitro antimicrobial activity against anaerobic bacteria bacteroides fragilis 1936B,; format: functional
Clostridioides difficile = experiment: In vitro antimicrobial activity against anaerobic bacteria Clostridium difficile 2994; format: functional
[37] = test system: Prevotella melaninogenica; experiment: In vitro antimicrobial activity against anaerobic bacteria bacteroides melaninogenicus 1856,; format: functional
Staphylococcus aureus [38] = experiment: In vitro antimicrobial activity against aerobic bacteria Staphylococcus aureus V140,; format: functional
Phocaeicola vulgatus = experiment: In vitro antimicrobial activity against anaerobic bacteria bacteroides vulgatus 1211; format: functional
Mus musculus [39] = experiment: Peripheral plasma levels in mice after oral administration of 100 mg/kg dose for 1 hr; format: functional, organism-based; parameters: dose 100 mg/kg; how it was run: as §1
Haemophilus influenzae [40] = experiment: In vitro antimicrobial activity against Haemophilus influenzae.; format: functional
[41] = test system: Fusobacterium necrophorum; experiment: In vitro antimicrobial activity against anaerobic bacteria usobacterium necrophorum 6054A; format: functional
[42] = test system: Staphylococcus epidermidis; experiment: In vitro antimicrobial activity against aerobic bacteria Streptococcus epi 270; format: functional

`CC[C@H]1OC(=O)C[C@@H](O)[C@H](C)[C@@H](O[C@@H]2O[C@H](C)[C@@H](O)[C@H](N(C)C)[C@H]2O)[C@@H](CCOc2ccc(C(=O)c3ccccc3)cc2)C[C@@H](C)C(=O)/C=C/C(C)=C/[C@@H]1CO[C@@H]1O[C@H](C)[C@@H](O)[C@@H](OC)[C@H]1OC` gave an MIC (Staphylococcus aureus [1]) of 0.25 µg/mL (≈ 0.262 µM), an MIC (Streptococcus [2]) of 1 µg/mL (≈ 1.05 µM) and an MIC (Streptococcus [3]) of 0.5 µg/mL (≈ 0.524 µM). The Concentration (Mus musculus [4]) was 1.8 µg/mL, the MIC (Clostridium septicum) was < 0.5 µg/mL and the MIC [5] was 4 µg/mL (≈ 4.19 µM). For the same compound, the MIC (Haemophilus influenzae [6]) was 16 µg/mL (≈ 16.8 µM), the MIC (Bacteroides fragilis [7]) was 2 µg/mL (≈ 2.1 µM) and the MIC (Chlamydia trachomatis) was > 2 µg/mL. For the same compound, the MIC [8] was < 0.5 µg/mL, the MIC (Streptococcus pneumoniae [9]) was 128 µg/mL (≈ 134 µM) and the MIC (Anaerococcus prevotii) was 2 µg/mL (≈ 2.1 µM). The MIC (Streptococcus [10]) was 0.5 µg/mL (≈ 0.524 µM), the MIC (Eikenella corrodens) was 2 µg/mL (≈ 2.1 µM) and the MIC (Staphylococcus aureus [11]) was 0.25 µg/mL (≈ 0.262 µM). For the same compound, the MIC [12] was 32 µg/mL (≈ 33.5 µM), the MIC [13] was 0.25 µg/mL (≈ 0.262 µM) and the MIC (Collinsella aerofaciens) was < 0.5 µg/mL. The MIC [14] was < 0.5 µg/mL, the Concentration (Mus musculus [15]) was 0.1 µg/mL and the Concentration (Mus musculus [16]) was 0.8 µg/mL. For the same compound, the MIC (Haemophilus influenzae [17]) was 16 µg/mL (≈ 16.8 µM), the ED50 (Streptococcus pneumoniae [18]) was > 20 mg/kg and the Concentration (Mus musculus [19]) was 0.4 µg/mL. For the same compound, the ED50 (Streptococcus pneumoniae [20]) was > 50 mg/kg, the MIC (Fusobacterium) was 2 µg/mL (≈ 2.1 µM) and the MIC (Enterococcus faecium) was 0.25 µg/mL (≈ 0.262 µM). It also gave a Concentration (Mus musculus [21]) of 0.1 µg/mL, an MIC (Streptococcus [22]) of 1 µg/mL (≈ 1.05 µM) and a Concentration (Mus musculus [23]) of 1.1 µg/mL. The MIC [24] was 0.12 µg/mL (≈ 0.126 µM), the Concentration (Mus musculus [25]) was 1.3 µg/mL and the MIC (Staphylococcus aureus [26]) was 0.25 µg/mL (≈ 0.262 µM). For the same compound, the MIC (Staphylococcus aureus [27]) was 0.25 µg/mL (≈ 0.262 µM), the MIC (Streptococcus [28]) was 0.25 µg/mL (≈ 0.262 µM) and the MIC [29] was < 0.5 µg/mL. For the same compound, the MIC (Bacteroides fragilis [30]) was 2 µg/mL (≈ 2.1 µM), the Concentration (Mus musculus [31]) was 2 µg/mL and the MIC (Haemophilus influenzae [32]) was 32 µg/mL (≈ 33.5 µM). The MIC [33] was 2 µg/mL (≈ 2.1 µM), the Concentration (Mus musculus [34]) was 1.2 µg/mL and the MIC (Cutibacterium acnes) was < 0.5 µg/mL. For the same compound, the MIC (Clostridium perfringens) was < 0.5 µg/mL, the MIC (Staphylococcus aureus [35]) was 0.5 µg/mL (≈ 0.524 µM) and the MIC (Bacteroides fragilis [36]) was 4 µg/mL (≈ 4.19 µM). For the same compound, the MIC (Clostridioides difficile) was < 0.5 µg/mL, the MIC [37] was < 0.5 µg/mL and the MIC (Staphylococcus aureus [38]) was 0.5 µg/mL (≈ 0.524 µM). The MIC (Phocaeicola vulgatus) was < 0.5 µg/mL, the Concentration (Mus musculus [39]) was 2.3 µg/mL and the MIC (Haemophilus influenzae [40]) was 16 µg/mL (≈ 16.8 µM). For the same compound, the MIC [41] was 4 µg/mL (≈ 4.19 µM) and the MIC [42] was > 128 µg/mL.
